# Measurements collected from several papers.
# Lines come from different studies, so protocols differ.
# CDKL1: Cyclin-dependent kinase-like 1 (CDKL1, Homo sapiens, UniProt Q00532)
# MAP3K11: Mitogen-activated protein kinase kinase kinase 11 (MAP3K11, Homo sapiens, UniProt Q16584)
Compound,target,test,test system,setting,endpoint,value
Cn1c2c(c3ccc(Cl)c(Cl)c31)C(C#N)C1(CCCC1)NC2=O (stereo not drawn),CDKL1,"thermal stability, DSF",,10 µM,ΔTm,0 °C
NS(=O)(=O)c1ccc(CNc2nc(Nc3cccc(CN4CCOCC4)c3)ncc2C2CC2)cc1,MAP3K11,"enzyme activity, inhibitor, radiometric",,1 µM,remaining activity,68%
Nc1ncnc2occ(-c3ccc(NC(=O)Nc4cc(C(F)(F)F)ccc4F)cc3)c12,"Myosin-IIIa (MYO3A, Homo sapiens, UniProt Q8NEV4)",cell-free assay,,20 µM,remaining signal,0.05%
NS(=O)(=O)c1ccc(CNc2ccnc(Nc3cccc(CN4CCOCC4)c3)n2)cc1,MAP3K11,"enzyme activity, inhibitor, radiometric",,1 µM,remaining activity,95%
Cn1c2c(c3ccc(Cl)c(Cl)c31)C(C#N)C(C)(C)NC2=O (stereo not drawn),CDKL1,"thermal stability, DSF",,10 µM,ΔTm,0 °C
CN1CCc2cc(Nc3ncc(C4CC4)c(NCCCNC(=O)C4CCC4)n3)ccc2C1,"Serine/threonine-protein kinase ULK1 (ULK1, Homo sapiens, UniProt O75385)","enzyme activity, inhibitor, radiometric",,1 µM,remaining activity,1%
Cn1c2c(c3ccc(Cl)c(Cl)c31)C(C#N)C1(CCNCC1)NC2=O (racemic),CDKL1,"thermal stability, DSF",,10 µM,ΔTm,0.9 °C
Cc1ccc(NC(=O)c2ccc(C)c(C(F)(F)F)c2)cc1C#Cc1nn(C2CCC(O)CC2)c2ncnc(N)c12 (stereo not drawn),"Hepatocyte growth factor receptor (MET, Homo sapiens, UniProt P08581, Y1230H)",cell-free assay,,10 µM,remaining signal,123%
Cn1c2c(c3ccccc31)C(C#N)C(C)(C)NC2=O (stereo not drawn),CDKL1,"thermal stability, DSF",,10 µM,ΔTm,-0.1 °C
c1cc(CN2CCOCC2)cc(Nc2ncc(C3CC3)c(NCCc3c[nH]cn3)n2)c1,MAP3K11,"enzyme activity, inhibitor, radiometric",,1 µM,remaining activity,27%
Cc1cnc(NC2CCOCC2)nc1-n1cnc(C(=O)NC(CN)c2cc(F)cc(Cl)c2)c1 (stereo not drawn),"Hepatocyte growth factor receptor (MET, Homo sapiens, UniProt P08581, Y1230C)","enzyme activity, inhibitor, radiometric",,1 µM,remaining activity,100%
Cc1cc(NC(=O)c2cccc3cc(-c4cccc5[nH]nc(N)c45)ccc23)ccc1F,"Hepatocyte growth factor receptor (MET, Homo sapiens, UniProt P08581, D1228H)","enzyme activity, inhibitor",,0.1 µM,activity vs control,145%
CCN1CCN(Cc2ccc(NC(=O)c3ccc(C)c(Oc4ccnc5[nH]ccc45)c3)cc2C(F)(F)F)CC1,"Eukaryotic elongation factor 2 kinase (EEF2K, Homo sapiens, UniProt O00418)","target engagement in cells, inhibitor, chemoproteomics",A-375,50 nM,inhibition,-13.9%
Cn1c2c(Cl)c(Cl)ccc2c2cc[nH]c(=O)c21,CDKL1,"thermal stability, DSF",,10 µM,ΔTm,-0.1 °C
NS(=O)(=O)c1ccc(CNc2nc(Nc3cccc(NC(=O)N4CCCC4)c3)ncc2Br)cc1,MAP3K11,"enzyme activity, inhibitor, radiometric",,1 µM,remaining activity,24%
